*1 amine or outer side, *2 acyl side, *3 side chain or, on linkers, in order; H or OH if unused. Where a SMILES comes first, the peptide text is derived from it. Bridges are numbered along the chain shown (N, C = ends). Roman numbers before positions name the chains, in order. Side-chain parts run from the residue outwards. [ ]: non-standard residue; d: D form. X4 = NC(N)=NCCC[C@@H](CN([C@@H](Cc1c[nH]cn1)C(=O)[*:2])[*:1])N[*:3]; X3 = CC(C)C[C@@H](CN([C@@H](CCCNC(=N)N)C(=O)[*:2])[*:1])N[*:3]; Dip = N[C@H](C(=O)O)C(c1ccccc1)c1ccccc1; 1Nal = N[C@@H](Cc1cccc2ccccc12)C(=O)O; 3Thi = N[C@@H](Cc1ccsc1)C(=O)O
What was measured:
Rattus norvegicus = assay: Tested for in vivo antisecretory potency for inhibiting VIP-induced (30 micro g/kg/h) secretion in isolated jejunum in anesthetized rats.(95% CL); type: functional; conditions: read-out: ID50 (the source's name)
Method in brief: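 Rats anesthetized, saphenous vein cannulated. Isolated jejunal loop instilled with 2000 μL fluid. At the end the loop is excised, measured and weighed before and after emptying. Net water flux (μL/cm/30 min) = (F-E)2000/L; negative means absorption. 6-8 animals per dose.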

[1] = molecular target: Neuropeptide Y receptor type 1 (Homo sapiens, UniProt P25929); assay: Affinity against Neuropeptide Y receptor Y1 in SK-N-MC cell line; type: cell-based
Sequence of Neuropeptide Y receptor type 1 (P25929 whole entry): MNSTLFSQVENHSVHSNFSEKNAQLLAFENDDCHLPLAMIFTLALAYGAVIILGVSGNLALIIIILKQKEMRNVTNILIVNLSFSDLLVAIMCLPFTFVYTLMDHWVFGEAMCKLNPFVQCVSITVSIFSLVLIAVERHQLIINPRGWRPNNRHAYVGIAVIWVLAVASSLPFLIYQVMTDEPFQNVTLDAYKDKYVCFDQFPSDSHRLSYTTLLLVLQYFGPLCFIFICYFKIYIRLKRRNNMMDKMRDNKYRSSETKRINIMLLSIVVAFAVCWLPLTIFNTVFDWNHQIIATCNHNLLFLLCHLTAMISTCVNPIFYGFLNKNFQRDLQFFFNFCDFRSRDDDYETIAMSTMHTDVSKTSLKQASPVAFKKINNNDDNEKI

[2] = molecular target: T1, Neuropeptide Y receptor type 2 (Rattus norvegicus, UniProt Q9ERC0); assay: Antisecretory potency, affinity for intestinal PYY of rat jejunum by using short circuit current (SCC) method.; type: tissue-based
T1 sequence (Q9ERC0 whole entry): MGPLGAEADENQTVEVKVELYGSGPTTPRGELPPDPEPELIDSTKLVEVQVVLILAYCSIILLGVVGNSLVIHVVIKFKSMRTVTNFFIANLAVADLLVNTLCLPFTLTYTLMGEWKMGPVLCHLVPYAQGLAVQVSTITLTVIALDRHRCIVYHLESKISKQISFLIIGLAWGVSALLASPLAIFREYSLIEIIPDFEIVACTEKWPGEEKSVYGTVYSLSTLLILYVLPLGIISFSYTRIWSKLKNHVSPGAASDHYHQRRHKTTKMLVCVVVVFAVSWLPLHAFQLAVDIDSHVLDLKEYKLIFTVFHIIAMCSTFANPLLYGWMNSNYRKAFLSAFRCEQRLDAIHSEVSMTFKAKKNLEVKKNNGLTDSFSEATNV

[3] = molecular target: T2, Neuropeptide Y receptor type 2 (Homo sapiens, UniProt P49146); assay: Affinity against Neuropeptide Y receptor Y2 in SK-N-BE2 cell line
T2 sequence (P49146 whole entry): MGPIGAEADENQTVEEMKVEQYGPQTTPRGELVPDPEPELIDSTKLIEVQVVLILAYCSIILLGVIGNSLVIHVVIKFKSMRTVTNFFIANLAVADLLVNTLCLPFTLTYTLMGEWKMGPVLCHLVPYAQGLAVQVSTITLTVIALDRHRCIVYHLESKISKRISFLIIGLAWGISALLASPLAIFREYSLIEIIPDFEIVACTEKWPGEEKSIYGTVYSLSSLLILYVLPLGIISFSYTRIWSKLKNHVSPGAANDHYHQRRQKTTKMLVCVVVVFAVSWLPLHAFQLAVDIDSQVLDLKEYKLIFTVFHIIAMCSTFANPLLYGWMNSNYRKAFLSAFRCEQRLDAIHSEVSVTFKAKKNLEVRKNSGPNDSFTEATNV

[4] = molecular target: T1, Neuropeptide Y receptor type 2; assay: Tested for the affinity for intestinal PYY from rat jejunum by using short circuit current (SCC) method.

| Molecule | IC50 [1] | IC50 [2] | IC50 [3] | IC50 [4] | IC50 ([1]; sk-n-mc) | ED50 (Rattus norvegicus) |
| --- | --- | --- | --- | --- | --- | --- |
| CC(=O)N[C@@H](C)C(=O)N[C@@H](CO)C(=O)N[C@@H](CC(C)C)C(=O)N[C@@H](CCCN=C(N)N)C(=O)N[C@@H](Cc1c[nH]cn1)C(=O)N[C@@H](Cc1ccc(O)cc1)C(=O)N[C@@H](CC(C)C)C(=O)N[C@@H](CC(N)=O)C(=O)N[C@@H](Cc1c[nH]c2ccccc12)C(=O)N[C@H](C(=O)N[C@H](C(=O)N[C@@H](CCCN=C(N)N)C(=O)N[C@@H](CCC(N)=O)C(=O)N[C@@H](CCCN=C(N)N)CN[C@@H](Cc1ccc(O)cc1)C(N)=O)[C@@H](C)O)C(C)C |  |  |  |  |  | 0.00019 µmol/kg |
| CCCC[C@H](NC(=O)[C@H](CO)NC(=O)[C@H](C)NC(C)=O)C(=O)N[C@@H](CCCN=C(N)N)C(=O)N[C@@H](Cc1c[nH]cn1)C(=O)N[C@@H](Cc1ccc(O)cc1)C(=O)N[C@@H](CCCC)C(=O)N[C@@H](CC(N)=O)C(=O)N[C@@H](Cc1c[nH]c2ccccc12)C(=O)N[C@@H](CCC)C(=O)N[C@H](C(=O)N[C@@H](CCCN=C(N)N)C(=O)N[C@@H](CCC(N)=O)C(=O)N[C@@H](CCCN=C(N)N)C(=O)N[C@@H](Cc1ccc(O)cc1)C(N)=O)[C@@H](C)O |  |  |  |  |  | 1.3e-05 µmol/kg |
| CCCC[C@H](NC(=O)[C@H](CO)NC(=O)[C@H](C)NC(C)=O)C(=O)N[C@@H](CCCN=C(N)N)C(=O)N[C@@H](Cc1c[nH]cn1)C(=O)N[C@@H](Cc1ccc(O)cc1)C(=O)N[C@@H](CCCC)C(=O)N[C@@H](CC(N)=O)C(=O)N[C@@H](Cc1c[nH]c2ccccc12)C(=O)N[C@@H](CCC)C(=O)N[C@H](C(=O)N[C@@H](CCCN=C(N)N)C(=O)N[C@@H](CCC(N)=O)C(=O)N[C@@H](CCCN=C(N)N)CN[C@@H](Cc1ccc(O)cc1)C(N)=O)[C@@H](C)O | 1570 nM | 0.31 nM | 1.75 nM |  |  | 5.9e-05 µmol/kg |
| CNC(=O)[C@H](Cc1ccc(O)cc1)NC(=O)[C@H](CCCNC(=N)N)NC(=O)[C@H](CCC(N)=O)NC(=O)[C@H](CCCNC(=N)N)NC(=O)[C@@H](NC(=O)[C@@H](NC(=O)[C@H](CC(C)C)NC(=O)[C@H](CC(N)=O)NC(=O)[C@H](CC(C)C)NC(=O)[C@H](Cc1c[nH]c2ccccc12)NC(=O)[C@H](Cc1cnc[nH]1)NC(=O)[C@H](CCCNC(=N)N)NC(=O)[C@H](CC(C)C)NC(=O)[C@H](CO)NC(=O)[C@H](C)NC(C)=O)C(C)C)[C@@H](C)O (Ac-ASLRHWLNLVTRQRY-NHMe) | > 1000 nM |  | > 100 nM | > 100 nM |  |  |
| CC(=O)N[C@@H](C)C(=O)N[C@@H](CO)C(=O)N[C@@H](CC(C)C)C(=O)N[C@@H](CCCN=C(N)N)C(=O)N[C@@H](Cc1c[nH]cn1)C(=O)N[C@@H](Cc1cccc2ccccc12)C(=O)N[C@@H](CC(C)C)C(=O)N[C@@H](CC(N)=O)C(=O)N[C@@H](CC(C)C)C(=O)N[C@H](C(=O)N[C@H](C(=O)N[C@@H](CCCN=C(N)N)C(=O)N[C@@H](CCC(N)=O)C(=O)N[C@@H](CCCN=C(N)N)C(=O)N[C@@H](Cc1ccc(O)cc1)C(N)=O)[C@@H](C)O)C(C)C (Ac-ASLRH[1Nal]LNLVTRQRY-NH2) | 88.3 nM | 6.6 nM | 7.08 nM |  |  |  |
| CC(=O)N[C@@H](C)C(=O)N[C@@H](CO)C(=O)N[C@@H](CC(C)C)C(=O)N[C@@H](CCCNC(=N)N)C(=O)N[C@@H](Cc1cnc[nH]1)C(=O)N[C@H](C(=O)N[C@@H](CC(C)C)C(=O)N[C@@H](CC(N)=O)C(=O)N[C@@H](CC(C)C)C(=O)N[C@H](C(=O)N[C@H](C(=O)N[C@@H](CCCNC(=N)N)C(=O)N[C@@H](CCC(N)=O)C(=O)N[C@@H](CCCNC(=N)N)C(=O)N[C@@H](Cc1ccc(O)cc1)C(N)=O)[C@@H](C)O)C(C)C)C(c1ccccc1)c1ccccc1 (Ac-ASLRH[Dip]LNLVTRQRY-NH2) | 447 nM | 16.5 nM | 10 nM |  |  |  |
| CC(=O)N[C@@H](C)C(=O)N[C@@H](CO)C(=O)N[C@H](CN[C@@H](CCCNC(=N)N)C(=O)N[C@@H](Cc1cnc[nH]1)C(=O)N[C@@H](Cc1ccc(O)cc1)C(=O)N[C@@H](CC(C)C)C(=O)N[C@@H](CC(N)=O)C(=O)N[C@@H](CC(C)C)C(=O)N[C@H](C(=O)N[C@H](C(=O)N[C@@H](CCCNC(=N)N)C(=O)N[C@@H](CCC(N)=O)C(=O)N[C@@H](CCCNC(=N)N)C(=O)N[C@@H](Cc1ccc(O)cc1)C(N)=O)[C@@H](C)O)C(C)C)CC(C)C (H-[X3]([Ser-Ala-Ac])HYLNLVTRQRY-NH2) | 735 nM | 2.76 nM | 59 nM |  |  |  |
| CC(=O)N[C@@H](C)C(=O)N[C@@H](CO)C(=O)N[C@@H](CC(C)C)C(=O)N[C@@H](CCCN=C(N)N)CN[C@@H](Cc1c[nH]cn1)C(=O)N[C@@H](Cc1ccc(O)cc1)C(=O)N[C@@H](CC(C)C)C(=O)N[C@@H](CC(N)=O)C(=O)N[C@@H](CC(C)C)C(=O)N[C@H](C(=O)N[C@H](C(=O)N[C@@H](CCCN=C(N)N)C(=O)N[C@@H](CCC(N)=O)C(=O)N[C@@H](CCCN=C(N)N)C(=O)N[C@@H](Cc1ccc(O)cc1)C(N)=O)[C@@H](C)O)C(C)C (H-[X4]([Leu-Ser-Ala-Ac])YLNLVTRQRY-NH2) | > 1000 nM | 4.22 nM | 41 nM |  |  |  |
| CC(=O)N[C@@H](C)C(=O)N[C@@H](CO)C(=O)N[C@@H](CSSC[C@H](NC(=O)[C@H](CO)NC(=O)[C@H](C)NC(C)=O)C(=O)N[C@@H](CCCNC(=N)N)C(=O)N[C@@H](Cc1cnc[nH]1)C(=O)N[C@@H](Cc1ccc(O)cc1)C(=O)N[C@@H](CC(C)C)C(=O)N[C@@H](CC(N)=O)C(=O)N[C@@H](CC(C)C)C(=O)N[C@H](C(=O)N[C@H](C(=O)N[C@@H](CCCNC(=N)N)C(=O)N[C@@H](CCC(N)=O)C(=O)N[C@@H](CCCNC(=N)N)C(=O)N[C@@H](Cc1ccc(O)cc1)C(N)=O)[C@@H](C)O)C(C)C)C(=O)N[C@@H](CCCNC(=N)N)C(=O)N[C@@H](Cc1cnc[nH]1)C(=O)N[C@@H](Cc1ccc(O)cc1)C(=O)N[C@@H](CC(C)C)C(=O)N[C@@H](CC(N)=O)C(=O)N[C@@H](CC(C)C)C(=O)N[C@H](C(=O)N[C@H](C(=O)N[C@@H](CCCNC(=N)N)C(=O)N[C@@H](CCC(N)=O)C(=O)N[C@@H](CCCNC(=N)N)C(=O)N[C@@H](Cc1ccc(O)cc1)C(N)=O)[C@@H](C)O)C(C)C (I: Ac-ASCRHYLNLVTRQRY-NH2 / II: Ac-ASCRHYLNLVTRQRY-NH2; disulfide I:3-II:3) [listing 2 of 2 here] |  |  |  |  |  | 0.000365 µmol/kg |
| Ac-ASWRHYLNLVTRQRY-NH2 |  |  |  | 2.1 nM |  |  |

Continued by falling IC50 [3], values first:

| IC50 [1] | IC50 [2] | IC50 [3] | IC50 [4] | IC50 ([1]; sk-n-mc) | Molecule | ED50 (Rattus norvegicus) |
| --- | --- | --- | --- | --- | --- | --- |
| 674 nM | 5.3 nM | 3.84 nM |  |  | Ac-ASLRAFLNLVTRQRY-NH2 |  |
| 233 nM | 1.07 nM | 3.17 nM |  |  | Ac-ASLRHYWNWVTRQRY-NH2 |  |
| 48.9 nM | 3.4 nM | 2.68 nM |  |  | Ac-YSLRHFLNLVTRQRY-NH2 |  |
|  | 1 nM | 2.63 nM |  | 257 nM | CC(=O)N[C@@H](C)C(=O)N[C@@H](CO)C(=O)N[C@@H](CC(C)C)C(=O)N[C@@H](CCCN=C(N)N)C(=O)N[C@@H](Cc1c[nH]cn1)C(=O)N[C@@H](Cc1ccsc1)C(=O)N[C@@H](CC(C)C)C(=O)N[C@@H](CC(N)=O)C(=O)N[C@@H](CC(C)C)C(=O)N[C@H](C(=O)N[C@H](C(=O)N[C@@H](CCCN=C(N)N)C(=O)N[C@@H](CCC(N)=O)C(=O)N[C@@H](CCCN=C(N)N)C(=O)N[C@@H](Cc1ccc(O)cc1)C(N)=O)[C@@H](C)O)C(C)C (Ac-ASLRH[3Thi]LNLVTRQRY-NH2) |  |
| 764 nM | 2.3 nM | 1.83 nM |  |  | Ac-ASLRHFLNLVTRQRY-NH2 |  |
| > 10000 nM | 14.1 nM | 1.16 nM |  |  | Ac-ASLRHFLNLVTRQRF-NH2 |  |
| 250 nM | 0.6 nM | 0.98 nM |  |  | CC(=O)N[C@@H](C)C(=O)N[C@@H](CO)C(=O)N[C@@H](CC(C)C)C(=O)N[C@@H](CCCN=C(N)N)C(=O)N[C@@H](Cc1c[nH]cn1)C(=O)N[C@@H](Cc1ccc(O)cc1)C(=O)N[C@@H](CC(C)C)C(=O)N[C@@H](CC(N)=O)C(=O)N[C@@H](Cc1c[nH]c2ccccc12)C(=O)N[C@H](C(=O)N[C@H](C(=O)N[C@@H](CCCN=C(N)N)C(=O)N[C@@H](CCC(N)=O)C(=O)N[C@@H](CCCN=C(N)N)C(=O)N[C@@H](Cc1ccc(O)cc1)C(N)=O)[C@@H](C)O)C(C)C | 2.1e-06 µmol/kg |
| 110 nM | 0.63 nM | 0.39 nM |  |  | CC(=O)N[C@@H](C)C(=O)N[C@@H](CO)C(=O)N[C@@H](CSSC[C@H](NC(=O)[C@H](CO)NC(=O)[C@H](C)NC(C)=O)C(=O)N[C@@H](CCCNC(=N)N)C(=O)N[C@@H](Cc1cnc[nH]1)C(=O)N[C@@H](Cc1ccc(O)cc1)C(=O)N[C@@H](CC(C)C)C(=O)N[C@@H](CC(N)=O)C(=O)N[C@@H](CC(C)C)C(=O)N[C@H](C(=O)N[C@H](C(=O)N[C@@H](CCCNC(=N)N)C(=O)N[C@@H](CCC(N)=O)C(=O)N[C@@H](CCCNC(=N)N)C(=O)N[C@@H](Cc1ccc(O)cc1)C(N)=O)[C@@H](C)O)C(C)C)C(=O)N[C@@H](CCCNC(=N)N)C(=O)N[C@@H](Cc1cnc[nH]1)C(=O)N[C@@H](Cc1ccc(O)cc1)C(=O)N[C@@H](CC(C)C)C(=O)N[C@@H](CC(N)=O)C(=O)N[C@@H](CC(C)C)C(=O)N[C@H](C(=O)N[C@H](C(=O)N[C@@H](CCCNC(=N)N)C(=O)N[C@@H](CCC(N)=O)C(=O)N[C@@H](CCCNC(=N)N)C(=O)N[C@@H](Cc1ccc(O)cc1)C(N)=O)[C@@H](C)O)C(C)C (I: Ac-ASCRHYLNLVTRQRY-NH2 / II: Ac-ASCRHYLNLVTRQRY-NH2; disulfide I:3-II:3) [listing 1 of 2 here] |  |

Source: ChEMBL document CHEMBL1133640, “Structure-activity studies including a Psi(CH(2)-NH) scan of peptide YY (PYY) active site, PYY(22-36), for interaction with rat intestinal PYY receptors: development of analogues with potent in vivo activity in the intestine” (J Med Chem, 2000)
